Experimental data taken from PMC4887080 (Journal of nuclear medicine : official publication, Society …, 2016).

How the values were obtained:
[1] = test system: human MM cell lines H929, RPMI-8226, OPM2; assay: Flow cytometry binding of LLP2A-Cy5 to human MM cell lines; type: cell-based
[2] = Human radiation dose estimates extrapolated from mouse biodistribution; type: in vivo, BALB/c mice, scaled to adult human male model
In short: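 64Cu tracer biodistribution in normal BALB/c mice given 0.78 MBq. Organs were collected at 1, 2, 4, 12, 24 and 48 h, and %ID/g was decay-corrected. A final group was housed in metabolic cages to collect urine and feces. Organ residence times (2-h void; 1-h void scenario also run) were scaled to human organ weight for the adult male model. Maximum injection assumes a 50 mGy bladder-wall limit. Mean ± SD.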

[3] = type: in vivo, BALB/c mice
In short: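 BALB/c mice received 0.78 MBq of 64Cu tracer, with sampling at 1, 2, 4, 12, 24 and 48 h. The last group was kept in metabolic cages to collect excreted urine and feces. Time–activity curves for urine excretion and blood clearance were built as percentage injected activity. Urine residence time used a 1-h void assumption.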

VLA-4 [4] = target: T1, VLA-4 (Mus musculus, UniProt P09055+Q00651); type: in vivo, KaLwRij mouse
VLA-4 [5] = target: T1, VLA-4; assay: PET uptake in tumor-free α4 -/- mice vs wild-type KaLwRij mice; type: in vivo; details: tumor-free α4 -/- mice compared with age-matched wild-type KaLwRij mice
[6] = test system: VLA-4-positive 5TGM1-GFP murine myeloma cells; assay: Flow cytometry binding of LLP2A-Cy5 to 5TGM1-GFP cells; type: cell-based, mouse; details: coincubated at similar concentrations, P < 0.05

T1 sequence (Q00651 40-1039 limits assumed): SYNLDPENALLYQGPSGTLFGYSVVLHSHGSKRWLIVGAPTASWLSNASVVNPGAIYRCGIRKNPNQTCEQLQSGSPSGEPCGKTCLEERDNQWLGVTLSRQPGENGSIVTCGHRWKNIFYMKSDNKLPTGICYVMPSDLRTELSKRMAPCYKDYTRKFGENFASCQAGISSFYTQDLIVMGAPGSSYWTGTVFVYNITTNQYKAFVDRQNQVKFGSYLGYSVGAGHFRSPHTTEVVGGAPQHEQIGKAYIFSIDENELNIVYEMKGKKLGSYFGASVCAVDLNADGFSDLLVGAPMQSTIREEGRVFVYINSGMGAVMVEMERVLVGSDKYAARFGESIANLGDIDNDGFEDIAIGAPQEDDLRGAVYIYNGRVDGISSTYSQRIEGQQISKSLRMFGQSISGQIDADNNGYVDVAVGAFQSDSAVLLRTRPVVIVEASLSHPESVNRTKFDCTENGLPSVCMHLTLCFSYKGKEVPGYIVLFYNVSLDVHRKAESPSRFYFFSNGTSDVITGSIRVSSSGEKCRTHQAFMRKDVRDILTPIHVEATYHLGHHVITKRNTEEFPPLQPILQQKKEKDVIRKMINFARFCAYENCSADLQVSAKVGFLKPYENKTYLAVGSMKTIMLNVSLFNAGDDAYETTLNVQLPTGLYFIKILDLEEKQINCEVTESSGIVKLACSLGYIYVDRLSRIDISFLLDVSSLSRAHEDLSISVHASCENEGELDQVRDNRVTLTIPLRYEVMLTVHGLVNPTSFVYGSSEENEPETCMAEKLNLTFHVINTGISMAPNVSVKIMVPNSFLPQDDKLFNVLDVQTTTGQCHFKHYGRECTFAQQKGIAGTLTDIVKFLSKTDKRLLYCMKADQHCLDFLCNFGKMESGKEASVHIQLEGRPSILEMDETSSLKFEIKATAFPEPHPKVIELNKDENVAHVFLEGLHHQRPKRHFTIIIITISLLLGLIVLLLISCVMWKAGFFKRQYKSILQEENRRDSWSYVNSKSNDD
T1 sequence (P09055 21-798): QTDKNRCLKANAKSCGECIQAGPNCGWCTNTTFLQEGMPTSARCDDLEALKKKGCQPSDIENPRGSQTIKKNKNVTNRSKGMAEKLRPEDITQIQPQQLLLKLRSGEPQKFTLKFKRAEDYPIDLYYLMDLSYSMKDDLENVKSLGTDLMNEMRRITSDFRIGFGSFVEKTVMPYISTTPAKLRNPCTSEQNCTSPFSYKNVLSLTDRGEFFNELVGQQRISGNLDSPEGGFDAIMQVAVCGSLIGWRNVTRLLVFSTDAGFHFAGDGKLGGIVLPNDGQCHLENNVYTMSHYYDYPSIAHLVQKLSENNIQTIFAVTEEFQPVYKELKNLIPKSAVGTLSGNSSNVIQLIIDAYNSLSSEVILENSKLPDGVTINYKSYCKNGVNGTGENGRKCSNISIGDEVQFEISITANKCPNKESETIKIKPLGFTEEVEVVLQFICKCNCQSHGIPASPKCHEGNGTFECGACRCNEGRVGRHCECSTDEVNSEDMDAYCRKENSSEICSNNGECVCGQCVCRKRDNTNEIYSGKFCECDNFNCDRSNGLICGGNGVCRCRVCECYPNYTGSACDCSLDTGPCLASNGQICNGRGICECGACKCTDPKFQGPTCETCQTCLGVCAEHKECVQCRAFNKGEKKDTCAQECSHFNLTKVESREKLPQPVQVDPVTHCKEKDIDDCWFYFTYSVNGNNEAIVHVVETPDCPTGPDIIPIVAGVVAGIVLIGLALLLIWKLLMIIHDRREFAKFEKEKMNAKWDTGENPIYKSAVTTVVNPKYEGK

For `Cc1ccccc1NC(=O)Nc1ccc(CC(=O)N(C)[C@@H](CC(C)C)C(=O)NCC[C@H](NC(=O)[C@@H]2CCCN2S(=O)(=O)c2cc(Cl)cc(Cl)c2)C(=O)O)cc1` [BIO5192], the “Effect on LLP2A-Cy5 cell binding” value [1] was “blocked”.

In the case of “^64Cu-CB-TE1A1P-PEG4-LLP2A [^64Cu-LLP2A]”, the Bladder dose ([2]; 1-h bladder-voiding interval) is reported as 0.094 mGy/MBq, the Red marrow dose ([2]; 1-h bladder-voiding interval) is reported as 0.005 mGy/MBq and the “Human radiation dose estimate, urinary bladder wall (dose-limiting organ)” value ([2]; as stated in abstract and discussion, void interval not stated) is reported as 0.200 mGy/MBq. For the same compound, the “Human radiation dose estimate, red marrow” value ([2]; as stated in abstract, void interval not stated) was 0.006 mGy/MBq, the Maximum injection ([2]; assuming maximum permissible dose of 50 mGy to the bladder wall) was 532 MBq and the “Urine excreted, expressed as residence time” value ([3]; 1-h void assumption) was 14.01 h. For the same compound, the “Blood clearance half-life, fast component” value ([3]; dual-exponential fit of blood time-activity curve, mice) was 6 min, the “Residence time from area under the curve of urine data” value ([3]; urine collected in metabolic cages) was 14.46 h and the “Tumor uptake when coinjected with blocker” value (VLA-4 [4]; coinjected with a 200-fold excess of cold-LLP2A) was “reduced to the background levels”. The Tumor uptake (VLA-4 [4]; subcutaneous 5TGM1-GFP model, i.v. injection of 0.48 MBq, PET at 24 h) was “excellent tumor uptake” and the “Uptake in the spleen of α4 -/- mice” value (VLA-4 [5]) was “negligible uptake”.

With `CCOCc1cc(OC)c(-c2ccc(C[C@H](NC(=O)c3c(F)cccc3F)C(=O)O)cc2)c(OC)c1` [firategrast] the “Effect of competitor on LLP2A-Cy5 cell binding” value [6] was “competitively inhibited”.
